Assay results collected from several papers.
Lines come from different studies, so protocols differ.
Target: Serine/threonine-protein kinase pim-1 (PIM1, Homo sapiens, UniProt P11309)

Compound | observed | mode | method | tested at | measurement | result
Cc1nc(Cc2cccc(C(F)(F)F)c2)sc1-c1ccc(C(N)=O)nc1 | cell-free assay |  | competition with immobilised ligand | 1 µM | remaining binding | 96%
CC/C(=N\NC(=O)NCc1cccc(O)c1)c1ccc(O)c(C)c1O | enzyme activity | inhibitor |  | 0.1 µM | inhibition | 2.4%
Nc1c(C(=O)NCc2ccc(C(=O)NCCCC3CCCCC3)cc2)cnn1-c1ccccc1 | cell-free assay |  | competition with immobilised ligand | 0.1 µM | remaining binding | 93%
O=C1NC(=O)c2cc(Nc3ccc(F)cc3)c(Nc3ccc(F)cc3)cc21 | cell-free assay |  |  | 0.5 µM | remaining signal | 81.8%
COc1cc(Nc2cnc(C#N)c(O[C@H](C)CN(C)C)n2)ncc1-c1cnn(C)c1 | enzyme activity | inhibitor | radiometric | 10 µM | remaining activity | 22%
N#Cc1ccc(Nc2ccc3[nH]c(=O)[nH]c3c2)c(Cl)c1 | cell-free assay |  | competition with immobilised ligand | 1 µM | remaining binding | 90%
CCN(CC)CCNC(=O)c1c(C)[nH]c(/C=C2\C(=O)Nc3ccc(F)cc32)c1C | cell-free assay |  |  | 0.5 µM | remaining signal | 94.4%
COc1cc2ncnc(Nc3ccc(Oc4ccccc4)c(C)c3C)c2cc1OC | enzyme activity | inhibitor |  | 1 µM | inhibition | 5%
COCCOc1nc(-c2ccc(Cl)nc2)nc2c1CN(C(=O)c1ncn3ccccc13)CC2 | cell-free assay |  | competition with immobilised ligand | 0.1 µM | remaining binding | 100%
Nc1nc(NC2CCCCC2)sc1C(=O)c1ccccc1 | enzyme activity | inhibitor |  | 10 µM | remaining activity | 94%
CNCc1ccccc1-c1csc([C@H](C)Nc2nc(C)nc3cc(OC)c(OC)cc23)c1 | cell-free assay |  | competition with immobilised ligand | 1 µM | remaining binding | 100%
Cc1ccc(Nc2nccc(N(C)c3ccc4c(C)n(C)nc4c3)n2)cc1S(N)(=O)=O | enzyme activity | inhibitor |  | 0.3 µM | inhibition | -1%
CN1CC(Oc2cnc(C#N)cc2-c2ccn3nc(NC(=O)C4CC4)cc3c2)C1 | enzyme activity | inhibitor |  | 1 µM | inhibition | -7%
COc1cc(Cl)c(C(=O)N[C@@H](CN[C@H]2CC[C@@H](N)CC2)Cc2ccc(C#N)cc2)cc1-c1ccc(CN[C@H](C)c2ccc(C)cc2)o1 | enzyme activity | inhibitor |  | 1 µM | remaining activity | 110%
O=C(Nc1cnn(-c2csc(C(=O)NC3COC3)c2)c1)Nc1c(F)cccc1Cl | enzyme activity | inhibitor |  | 5 µM | remaining activity | 73.3%
CN(C)C1CCN(CC#Cc2nn(C3CCCC3)c3nc(NCc4ccccc4)ncc23)C1 (stereo not shown) | enzyme activity | inhibitor | FRET | 10 µM | inhibition | 2%
Cc1nc(N2CC[C@@H](O)C2)ncc1-c1cc(C(F)(F)F)cc2[nH]ncc12 | binding |  | competition with immobilised ligand | 1 µM | remaining binding | 100%
Cc1ccc(NC(=O)c2ccc(C)c(C(F)(F)F)c2)cc1C#Cc1nn(C2CCC(O)CC2)c2ncnc(N)c12 (stereo not shown) | cell-free assay |  |  | 10 µM | remaining signal | 99%
O=S(=O)(Nc1cc(Sc2ncn[nH]2)c(O)c2ccccc12)c1ccc(-c2ccccc2)cc1 | enzyme activity | inhibitor |  | 1 µM | remaining activity | ≥ 75%
